# Most compounds without a hit are left out; they make up all but 3% or so of the library.
# PfHsp90 yeast 2: inhibits growth of yeast expressing Plasmodium falciparum Hsp90 | 0.32% of 310,000 active | S. cerevisiae expressing PfHsp90, BacTiter-Glo ATP, 48 h; yeast lacking PDR1 and PDR3 efflux regulators | inhibition, % at 9.4 µM | AID 504621;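 active = every replicate shows inhibition above about 80%, whatever the replicate mean, limit read from the data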;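 note: 0% = DMSO neutral controls and 100% = 20 µM radicicol positive controls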
# HSF1 activator: increases HSF-1 driven luciferase reporter signal. AID 504408. NIH3T3-HGL HSF-1 luciferase reporter, MG132, 8 h; 100% = twice DMSO control signal. activation, % at 9 µM. 1.7% of 300,000 active;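 active = mean replicate activation of at least 50% with a set share of replicates each reaching 50%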;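 note: 0% = median of the neutral control wells and 100% = twice that signal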
# T cruzi repl: T. cruzi replication inhibition. T. cruzi beta-gal in NIH3T3, luminescence, 90 h. 1.4% of 300,000 active. inhibition, % (concentration not given with the values). AID 1885;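 active = mean inhibition across valid replicates above about 55%, limit read from the data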;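 note: signal also drops with host cell toxicity which is not excluded here; 0% = plate median of DMSO wells and 100% = zero luminescence signal; higher percent means less beta-gal luminescence so fewer parasites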
#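 Test system: β-gal T. cruzi (Tulahuen C4) inside NIH/3T3 cells / Quantity: 5,000 cells/well / Measured by: luminescence from GalScreen with 0.05% NP40, read after 60 min / Medium: DMEM plus 2% FBS / Measure: parasite load inhibition, % / Reagent: Tulahuen C4 trypomastigotes, 5000/well / Schedule: co-culture of at least 90 h after 3 h attachment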
# Glyco luc inh: blocks N-linked glycosylation in D54 reporter cells; D54 ERlucT glycosylation luciferase reporter, 24 h; percent of 100 nM tunicamycin response; reporter increase, % at 12.5 µM; 0.23% of 360,000 active;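 active = mean luciferase reporter signal, scaled so untreated is 0 and the glycosylation-blocking control 100, at or above a set limit in every replicate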;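 note: luciferase carries N-glycosylation sites so blocking glycosylation raises the light; 0% = median of neutral control wells and 100% = median of 100 nM tunicamycin wells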
# CaV13 FRET inh: Disruptors of the CACNA1D IQ motif to Ca2+-dependent inactivation inhibitor domain association, primary screening, Förster resonance energy transfer in intact living …. 0.098% of 340,000 active. HEK cells, CFP/YFP FRET ICDI-IQ, plate reader, 10 min; percent FRET-ratio fall versus neutral wells. inhibition, % at 12.3 µM;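 active = mean replicate inhibition of at least 30% and at least 1% of replicates passing that level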;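 note: 0% = median of the neutral control wells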
# PvdQ inh: P. aeruginosa PvdQ acylase inhibition; purified PvdQ acylase, fluorescence plate reader; inhibition, % at 10 µM; 0.063% of 340,000 active; in the data active = inhibition above about 30%, passing the limit was not always enough;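 note: 0% = vehicle neutral wells and 100% = reference inhibitor wells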
# The depositor's hits bear a star; x = no result given.
SMILES,PfHsp90 yeast 2,HSF1 activator,T cruzi repl,Glyco luc inh,CaV13 FRET inh,PvdQ inh
CCOc1nc(OCC)c2[nH]c(C(=O)O)c(Br)c2n1,3,x,x,1,-7,-7
COc1ccc(C2CC(=O)C(c3ccc4ccccc4c3)=CN2Cc2ccccc2)cc1 (stereo not given),x,x,x,x,-4,x
COc1ccc(C(CC(=O)Nc2nccs2)n2cccc2)cc1 (stereo not given),14,58*,-3,-5,x,10
COc1cc(C(=O)OCC#N)ccc1OCc1c(C)noc1C,7,2,7,31*,-2,-6
C[C@H]1NS(=O)(=O)c2cccc(Cl)c2O[C@@H]1c1ccccc1,x,x,x,x,-8,x
COc1ccc(-c2nc(C#N)c(NCc3ccc(F)cc3)o2)cc1OC,2,48,-10,-4,x,-13
CCCCCn1c(-c2ccco2)nc2nc3ccccc3nc21,3,14,14,5,x,-12
CC1=Nc2cc(C(=O)O)ccc2Sc2c(C)ccc(C)c21,2,101*,-11,-2,-20,-7
Cc1[nH]c2ccccc2c1CC(=O)Nc1ccc(N(C)c2cccnc2)c(-c2ccc(F)c(F)c2)c1,x,x,x,x,-2,x
CCc1nc(Nc2ccncc2)c2oc3ccccc3c2n1,5,-4,66*,-4,-6,-11
C/C(=N\NC(=O)c1c[nH]c2ccccc12)c1ccccn1,37,28,82*,-13,-3,-9
C/C(N)=C(/C#N)C(=O)CSc1nnc(-c2ccc(OC(F)F)cc2)o1,7,78*,-2,-2,-2,10
O=Cc1cn(-c2ccccc2)nc1-c1ccc(F)cc1,-20,-2,-17,5,-5,-14
CCc1nc2c(OCc3ccc(F)c(F)c3)cccn2c1N(C)C(=O)c1ccc(C)cc1,x,x,x,1,-5,x
COc1ccc(-c2cc(C(F)(F)F)nc(S(=O)(=O)CCC(=O)N3CCOCC3)n2)cc1,1,106*,-43,-5,x,1
O=C(c1ccc(-c2ccc([N+](=O)[O-])cc2)o1)N1CCCCC1,15,87*,-8,-11,-2,0
Cc1ccc(C)c(Cn2c(O)c(N=NC(=S)Nc3ccccc3F)c3ccccc32)c1,-14,-28,67*,0,-21,-5
C[C@H](CO)N1C[C@H](C)[C@H](CN(C)C(=O)Nc2cccc(F)c2)Oc2cc(Br)ccc2S1(=O)=O,x,x,x,x,-5,x
CCOC(=O)[C@H]1[C@H]2COc3ccc(C)cc3[C@@H]2N2C(=O)c3cc(OC)c(OC)cc3NC(=O)[C@@]12C,12,x,x,9,-10,-8
CCOCc1cnc(C)nc1NCC(=O)c1c(C)n(C)c2ccc(OC)cc12,-10,-46,15,0,-3,3
O=C(NCc1ccccc1)c1onc(CSc2ccccc2)c1C(=O)NCC1CC1,-19,9,58*,-7,-9,-11
OC(CNc1ccccc1)COc1ccc(OCC(O)CNc2ccccc2)cc1 (stereo not given),x,-10,63*,0,-1,-8
Cc1cc(N2CCOCC2)ccc1/C=C\[N+](=O)[O-],-10,80*,13,-10,-5,-1
CCCCN(CC)CCNC(=O)c1nn(-c2ccc(OC)cc2)c(=O)c2c1c1ccccc1n2C,-13,18,57*,-3,10,10
CC(=O)[C@@]1(O)C(C)CC2C3C=C(C)C4=Cc5c(cnn5-c5ccccc5)C[C@]4(C)C3C(O)C[C@@]21C (stereo not given in full),-6,-57,64*,-9,-4,5
SMILES,PfHsp90 yeast 2,HSF1 activator,T cruzi repl,Glyco luc inh,CaV13 FRET inh,PvdQ inh
Clc1ccc(N=c2ssnc2Cl)nc1,120*,130*,58*,3,-19,-11
Fc1ccc(Nc2nc(-c3ccncc3)cs2)cc1,7,4,47,-5,-3,0
Cc1cc(C(=O)NCC23CC4CC(CC(C4)C2)C3)c(C)o1,x,5,61*,x,x,x
CCOc1ccccc1N=c1oc2cc(O)ccc2cc1C(=O)NCC1CCCO1 (stereo not given),14,1,3,0,33*,-1
O=C(CCN1CCOCC1)c1ccc(Cl)cc1,x,-2,75*,-1,-7,12
CC(C)(C)OC(=O)N[C@H]1C=C[C@@H](CC(=O)OCC(F)(F)F)C1,x,x,x,x,-8,x
COc1ccc(-c2cc3ccccc3oc2=O)cc1NC(=O)c1ccc([N+](=O)[O-])o1,x,31,56*,50*,-9,-4
COc1ccccc1-n1c(SCC(=O)NC2CCS(=O)(=O)C2)nc2cc([N+](=O)[O-])ccc21 (stereo not given),-23,0,9,-3,-3,-6
COC(=O)[C@]12C[C@H](CC(=O)N3CCCCC3)C(=O)N(Cc3ccc4c(c3)OCO4)C1=C[C@H](C(C)(C)C)O[C@@H]2C,x,x,x,x,-9,x
COc1cc(/C=C/C(=O)c2ccc3c(c2)OCCO3)cc(OC)c1OC,9,190*,8,42*,-6,-13
CN(C)c1nc(C=C(C#N)C#N)c(Cl)n1-c1ccc(F)cc1,15,95*,16,10,-31,0
COc1cccc(/C=N/NC(=O)c2cccs2)c1,9,63*,6,-1,-4,-11
COc1ccc(OCc2cc(C(=O)N(C)CCC3CCOCC3)no2)c(Cl)c1,8,77*,13,-1,-7,-6
O=C1CN(c2nc(-c3cccnc3)nc3scc(-c4ccccc4)c23)CCN1,x,35,63*,2,-7,-27
CN(c1ccc(NC(=O)Cc2c[nH]c3ccccc23)cc1)c1ccccn1,x,x,x,x,-2,x
COc1cccc(N=CC2=C(O)CC(C)(C)CC2=O)c1,2,87*,-23,0,x,-15
N/C(=N\OC(=O)c1ccc2c(c1)OCO2)c1cccc(Br)c1,x,26,-5,2,-1,-14
c1ccc(-c2cc3c(N4CCN(c5ccccc5)CC4)ncnc3s2)cc1,-7,17,-27,3,-5,-6
CC(C)CCSc1nc(N)c(C#N)cc1C#N,-11,2,67*,-11,-5,-2
CCOC(=O)c1cnc(Nc2nc3ccccc3o2)nc1CSC(=S)N(CC)CC,7,-15,61*,-2,-6,-9
CCOc1ccccc1NC(=O)c1cc(-c2ccncc2)nc2c(Cl)cccc12,4,5,57*,1,-13,-6
CCSc1nc2sc3c(c2c(=O)[nH]1)CCCC3,-13,8,-10,8,-8,-3
